Calls of active or inactive are those of the source. The calls are words filed in the database; no cut-off is given here.
Target: T1, Indoleamine 2,3-dioxygenase 1 (Homo sapiens, UniProt P14902)
Assay: Inhibition of purified human recombinant IDO
Conditions: not given

Q: Which IC50 does the source give for `O=C1C=CC(=O)c2c(O)cccc21` [JUGLONE] here?
A: 1 µM

Q: For `CC1(C)C=CC2=C(O1)C(=O)c1cccc(O)c1C2=O`, which IC50 is on record?
A: 0.19 µM

Q: Which IC50 does the source give for `COc1cccc2c1C(=O)C1=C(OC(C)(C)C=C1)C2=O` here?
A: 2.13 µM

Q: Which IC50 does the source give for `Cc1c(SC[C@H](NC(=O)CC[C@H](N)C(=O)O)C(=O)NCC(=O)O)c(O)c2ccccc2c1O` here?
A: 0.34 µM

Q: For `O=C1C=C(O)C(=O)c2ccccc21` [LAWSONE], which IC50 is on record?
A: 675 µM

Q: With `CC1(C)OC2=C(C(=O)c3ccccc3C2=O)C(O)C1Br` (stereo not given) as the compound, how does the IC50 read?
A: 0.512 µM

Q: For `CC1(C)OC2=C(C(=O)c3ccccc3C2=O)[C@@H]2O[C@@H]21`, which IC50 is on record?
A: 4.95 µM

Q: With `CC1(C)C=CC2=C(O1)C(=O)c1cc(O)ccc1C2=O` as the compound, how does the IC50 read?
A: 2.05 µM

Q: Which IC50 does the source give for `CC1(C)OC2=C(C(=O)c3ccccc3C2=O)C(O)C1O` (stereo not given) here?
A: 1.5 µM

Q: For `CC1(C)C=CC2=C(O1)C(=O)c1ccccc1C2=O` [DEHYDRO-ALPHA-LAPACHONE], which IC50 is on record?
A: 0.214 µM

Q: With `CC1(C)OC2=C(C(=O)c3ccccc3C2=O)C(SCc2ccccc2)C1O` (trans isomer) as the compound, how does the IC50 read?
A: 2.12 µM

Q: For `CC1=C(C/C=C(\C)CCC[C@H](C)CCC[C@H](C)CCCC(C)C)C(=O)c2ccccc2C1=O`, which Activity is on record?
A: inactive

Q: With `O=C1C(Cl)=C(Cl)C(=O)c2ccccc21` [Dichlon] as the compound, how does the IC50 read?
A: 0.28 µM

Q: With `C=CCNC1C2=C(OC(C)(C)C1O)C(=O)c1ccccc1C2=O` (trans isomer) as the compound, how does the IC50 read?
A: 0.186 µM

Q: With `COC(=O)C1(C)C=CC2=C(O1)C(=O)c1ccccc1C2=O` (stereo not given) as the compound, how does the IC50 read?
A: 0.247 µM

Q: For `COc1cccc2c1C(=O)C1=C(C=CC(C)(C)O1)C2=O`, which IC50 is on record?
A: 2.92 µM

Q: Which IC50 does the source give for `CC1(C)OC2=C(C(=O)c3ccccc3C2=O)C(N2CCOCC2)C1O` (trans isomer) here?
A: 0.361 µM

Q: For `CC1(C)C=CC2=C(O1)C(=O)c1c(O)cccc1C2=O`, which IC50 is on record?
A: 0.121 µM

Q: Which IC50 does the source give for `CC1(C)C=CC2=C(O1)C(=O)c1ccc(O)cc1C2=O` here?
A: 5.52 µM

Q: For `O=C1C=CC(=O)C=C1`, which Activity is on record?
A: inactive

Q: Which IC50 does the source give for `COC1C2=C(OC(C)(C)C1O)C(=O)c1ccccc1C2=O` (cis isomer) here?
A: 0.976 µM

Q: For `CCCCNC1C2=C(OC(C)(C)C1O)C(=O)c1ccccc1C2=O` (trans isomer), which IC50 is on record?
A: 0.082 µM

Q: For `CC1=C(SC[C@H](NC(=O)CC[C@H](N)C(=O)O)C(=O)NCC(=O)O)C(=O)c2ccccc2C1=O`, which IC50 is on record?
A: 0.88 µM

Q: Which IC50 does the source give for `O=C1C=Cc2ccccc2C1=O` [1,2-NAPHTHOQUINONE] here?
A: 7.1 µM

Q: With `COc1ccc2c(c1)C(=O)C1=C(C=CC(C)(C)O1)C2=O` as the compound, how does the IC50 read?
A: 0.933 µM

Q: For `CC1(C)CCC2=C(O1)C(=O)c1ccccc1C2=O` [ALPHA-LAPACHONE], which IC50 is on record?
A: 4.34 µM

Q: Which IC50 does the source give for `CC1(C)OC2=C(C(=O)c3ccccc3C2=O)C(OCc2ccccc2)C1O` (stereo not given) here?
A: 1.09 µM

Q: With `O=c1ccoc2ccccc12` as the compound, how does the Activity read?
A: inactive

Q: With `COc1ccc2c(c1)C(=O)C1=C(OC(C)(C)C=C1)C2=O` as the compound, how does the IC50 read?
A: 3.02 µM

Q: Which Activity does the source give for `O=C1C=CC(=O)C(c2ccccc2)=C1` here?
A: inactive

Q: With `COC1=CC(=O)c2ccccc2C1=O` [2-Methoxy-1,4-naphthoquinone] as the compound, how does the IC50 read?
A: 0.72 µM

Q: With `COC1C2=C(OC(C)(C)C1O)C(=O)c1ccccc1C2=O` (trans isomer) as the compound, how does the IC50 read?
A: 3.96 µM

Q: With `CC1(C)OC2=C(C(=O)c3ccccc3C2=O)C(SCc2ccccc2)C1O` (cis isomer) as the compound, how does the IC50 read?
A: 3.45 µM

Q: Which IC50 does the source give for `CCCCN[C@H]1C2=C(OC(C)(C)[C@H]1O)C(=O)c1ccccc1C2=O` here?
A: 0.13 µM

Q: Which Activity does the source give for `CC1=CC(=O)C=CC1=O` here?
A: inactive

Q: Which Ki does the source give for `CCc1c(C)cc2c(c1O)C(=O)C1=C(C2=O)C(C)(C)C(=O)C(C)(C(=O)OC)O1` (stereo not given) here?
A: 0.12 µM

Q: With `CC1(C)OC2=C(C(=O)c3ccccc3C2=O)C(N2CCOCC2)C1O` (cis isomer) as the compound, how does the IC50 read?
A: 1.1 µM

Q: With `CC1=CC(=O)c2ccccc2C1=O` [MENADIONE] as the compound, how does the IC50 read?
A: 1 µM

Test system: not listed separately
Assay: Cytotoxicity against human TREx cells expressing doxycyclin-inducible IDO assessed as cell viability by SRB assay
Type: functional
Conditions: read-out: LD50 (the source's name)
Outline: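 T-REx cells with inducible human IDO cDNA, seeded at 20000/well in DMEM + 10% FBS, induced 72 h with 20 ng/mL doxycycline, rinsed, then exposed to serial compound dilutions in phenol red-free DMEM + 10% FBS for 18 h, in triplicate.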

Q: With `CC1=CC(=O)c2ccccc2C1=O` [MENADIONE] as the compound, how does the CC50 read?
A: 126 µM

Test system: Mus musculus
Assay: Antitumor activity in parous MMTV-Neu transgenic FVB mouse assessed as tumor volume at 25 mg/kg, ip qd for 5 days
Type: functional, organism-based
Parameters: dose 25 mg/kg
Conditions: not given
Outline: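 Autochthonous mammary tumors in parous FVB MMTV-Neu mice expressing wild-type rat HER2/Neu. Agent given at 25 mg/kg for 5 consecutive days in the first week; paclitaxel cohorts received 13.3 mg/kg i.v. qd 3×/week over the 2-week treatment period. Read-out is fold change in volume of individual tumors, with mean ± SEM per group.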

Q: With `CC1=CC(=O)c2ccccc2C1=O` [MENADIONE] as the compound, how does the Activity read?
A: Active

Test system: B16-F10
Assay: Antitumor activity in mouse B16-F10 cells isografted athymic NCr-nu/nu mouse at 25 mg/kg, ip qd for 5 days
Type: functional, organism-based
Parameters: dose 25 mg/kg
Conditions: not given
Outline: (§1)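 Mice given 1 × 10^5 B16-F10 melanoma cells s.c.; i.p. dosing at 25 mg/kg qd 5 days a week begins 7 days later and runs until the experiment ends. Tumors are measured by caliper twice weekly until control tumors reach ~5000 mm3. Data are mean tumor size ± SEM. Treated and untreated groups are compared at study end by two-tailed Mann–Whitney test.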

Q: With `CC1=CC(=O)c2ccccc2C1=O` [MENADIONE] as the compound, how does the Activity read?
A: inactive

Target: T1, Indoleamine 2,3-dioxygenase 1
Assay: Inhibition of purified human recombinant IDO expressed in TREx cells
Conditions: not given
Outline: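 T-REx cells carrying doxycycline-inducible human IDO cDNA are seeded at 20000/well and induced 72 h with doxycycline. They are rinsed, then exposed in triplicate to serial dilutions in phenol red-free DMEM + 10% FBS for 18 h and TCA-fixed. Supernatant kynurenine is read with p-DMAB at 490 nm, corrected for SRB viability. IC50 is taken from a sigmoidal curve.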
Target sequence in this assay (P14902 whole entry): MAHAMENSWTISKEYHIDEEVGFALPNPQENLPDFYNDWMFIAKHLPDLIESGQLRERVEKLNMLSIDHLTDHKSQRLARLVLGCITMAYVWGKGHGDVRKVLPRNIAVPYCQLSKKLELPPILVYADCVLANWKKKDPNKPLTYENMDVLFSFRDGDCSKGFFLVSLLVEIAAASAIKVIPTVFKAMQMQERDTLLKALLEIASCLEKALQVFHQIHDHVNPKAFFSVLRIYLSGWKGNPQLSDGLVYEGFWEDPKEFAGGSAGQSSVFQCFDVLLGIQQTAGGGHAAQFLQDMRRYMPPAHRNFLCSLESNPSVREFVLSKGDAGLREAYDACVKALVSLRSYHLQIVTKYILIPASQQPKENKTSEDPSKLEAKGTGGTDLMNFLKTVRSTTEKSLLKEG

Q: Which IC50 does the source give for `CC1(C)C=CC2=C(O1)C(=O)c1c(O)cccc1C2=O` here?
A: 69 µM

Q: For `CCCCNC1C2=C(OC(C)(C)C1O)C(=O)c1ccccc1C2=O` (trans isomer), which IC50 is on record?
A: 87 µM

Test system: B16-F10
Assay: Antitumor activity in mouse B16-F10 cells isografted C57BL/6 mouse at 25 mg/kg, ip qd for 5 days
Type: functional, organism-based
Parameters: dose 25 mg/kg
Conditions: not given
Outline: as §1

Q: Which Activity does the source give for `CC1=CC(=O)c2ccccc2C1=O` [MENADIONE] here?
A: Active

Test system: B16-F10
Assay: Antitumor activity in mouse B16-F10 cells isografted IDO knockout C57BL/6 mouse at 25 mg/kg, ip qd for 5 days
Type: functional, organism-based
Parameters: dose 25 mg/kg
Conditions: not given
Outline: as §1

Q: For `CC1=CC(=O)c2ccccc2C1=O` [MENADIONE], which Activity is on record?
A: inactive
